Results reported in ChEMBL document CHEMBL1123096, “Alpha-adrenoreceptor reagents. 3. Synthesis of some 2-substituted 1,4-benzodioxans as selective presynaptic alpha 2-adrenoreceptor antagonists” (J Med Chem, 1985).

What was measured:
[1] = biological target: T1, Adrenergic receptor alpha-1 (Rattus norvegicus) (UniProt P15823+P23944+P43140); assay: Alpha-1 adrenergic receptor binding activity relative to idazoxan.; assay type: protein assay
[2] = biological target: Adrenergic receptor alpha (Rattus norvegicus) (UniProt P15823+P23944+P43140+P22086+P19328+P22909); assay: Selectivity as ratio […] against alpha-2 receptor to that of alpha-1 receptor.; assay type: protein assay
[3] = biological target: T2, Adrenergic receptor alpha-2 (Rattus norvegicus) (UniProt P22086+P19328+P22909); assay: Presynaptic antagonist activity towards alpha-2 adrenergic receptor.; assay type: functional
Method in brief: (§1)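 Vas deferens from rat or mouse; the mouse tissue was in Mg-free Krebs at 30 °C under 0.5 g tension, stimulated at 0.1 Hz, 3 ms, 100–140 V, giving a twitch of about 100 mg. […] Standard curves were run before and after the test curve.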

[4] = biological target: T3, Adrenergic receptor alpha-2 (Rattus norvegicus, UniProt P22086+P19328+P22909); assay: Alpha-2 adrenergic receptor antagonist activity in a rat vas deferens assay. Values ranges from 8.31-8.44; assay type: functional
T3 sequence (P22086 whole entry): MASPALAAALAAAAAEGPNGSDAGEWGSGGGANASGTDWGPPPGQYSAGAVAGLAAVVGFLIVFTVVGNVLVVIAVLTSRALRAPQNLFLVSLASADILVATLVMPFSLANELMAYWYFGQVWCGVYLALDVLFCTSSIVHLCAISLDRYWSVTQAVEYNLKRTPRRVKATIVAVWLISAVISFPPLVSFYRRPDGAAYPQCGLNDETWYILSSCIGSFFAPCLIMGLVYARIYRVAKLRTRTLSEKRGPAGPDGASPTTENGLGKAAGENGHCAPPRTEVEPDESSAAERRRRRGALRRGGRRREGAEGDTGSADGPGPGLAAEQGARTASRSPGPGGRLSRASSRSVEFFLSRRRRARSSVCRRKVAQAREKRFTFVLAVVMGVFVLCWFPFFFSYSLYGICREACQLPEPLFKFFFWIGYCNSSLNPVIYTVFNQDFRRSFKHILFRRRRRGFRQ
T3 sequence (P19328 whole entry): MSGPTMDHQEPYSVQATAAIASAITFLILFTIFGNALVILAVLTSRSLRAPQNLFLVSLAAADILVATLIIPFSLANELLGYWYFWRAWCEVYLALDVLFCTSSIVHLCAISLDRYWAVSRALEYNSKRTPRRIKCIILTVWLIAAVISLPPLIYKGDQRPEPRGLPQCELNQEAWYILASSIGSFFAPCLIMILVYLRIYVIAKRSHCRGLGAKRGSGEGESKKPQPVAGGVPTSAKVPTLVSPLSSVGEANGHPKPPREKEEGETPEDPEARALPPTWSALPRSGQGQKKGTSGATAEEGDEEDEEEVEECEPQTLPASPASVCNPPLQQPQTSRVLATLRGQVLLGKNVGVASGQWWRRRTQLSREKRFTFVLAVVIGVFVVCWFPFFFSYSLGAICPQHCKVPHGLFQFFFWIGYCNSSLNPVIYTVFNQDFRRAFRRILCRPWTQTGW
T3 sequence (P22909 whole entry): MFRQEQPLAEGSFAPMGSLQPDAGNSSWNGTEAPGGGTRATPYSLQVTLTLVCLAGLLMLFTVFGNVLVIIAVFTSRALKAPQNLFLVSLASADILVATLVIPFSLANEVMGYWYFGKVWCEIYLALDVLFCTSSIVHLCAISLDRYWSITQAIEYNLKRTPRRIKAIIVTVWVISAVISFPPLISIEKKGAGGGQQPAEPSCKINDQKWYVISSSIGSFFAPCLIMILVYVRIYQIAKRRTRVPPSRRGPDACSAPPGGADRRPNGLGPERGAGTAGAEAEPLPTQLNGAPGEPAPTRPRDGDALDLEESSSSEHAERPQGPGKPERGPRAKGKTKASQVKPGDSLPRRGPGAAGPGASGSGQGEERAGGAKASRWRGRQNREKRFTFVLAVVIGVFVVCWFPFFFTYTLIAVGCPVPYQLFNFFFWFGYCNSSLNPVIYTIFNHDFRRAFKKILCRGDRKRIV
Method in brief: (§2)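 pA2 at presynaptic α2-adrenoreceptors in field-stimulated rat vas deferens. Tissue was held in Krebs solution (NaCl 118 mM, KCl 4.7 mM, CaCl2 2.5 mM, KH2PO4 1.2 mM, MgSO4 0.6 mM, NaHCO3 25 mM, dextrose 11.1 mM) gassed with 95% O2/5% CO2 at 30 °C. Stimulation was 3-ms pulses, 40 V, 0.1 Hz, with contractions recorded isometrically. Twitches were inhibited by clonidine (110 nM).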

[5] = biological target: T4, Adrenergic receptor alpha-1 (Rattus norvegicus, UniProt P15823+P23944+P43140); assay: Alpha-1 adrenergic receptor antagonist activity in a rat anococcygeus. Values ranges from 6.63-6.78; assay type: functional
T4 sequence (P15823 whole entry): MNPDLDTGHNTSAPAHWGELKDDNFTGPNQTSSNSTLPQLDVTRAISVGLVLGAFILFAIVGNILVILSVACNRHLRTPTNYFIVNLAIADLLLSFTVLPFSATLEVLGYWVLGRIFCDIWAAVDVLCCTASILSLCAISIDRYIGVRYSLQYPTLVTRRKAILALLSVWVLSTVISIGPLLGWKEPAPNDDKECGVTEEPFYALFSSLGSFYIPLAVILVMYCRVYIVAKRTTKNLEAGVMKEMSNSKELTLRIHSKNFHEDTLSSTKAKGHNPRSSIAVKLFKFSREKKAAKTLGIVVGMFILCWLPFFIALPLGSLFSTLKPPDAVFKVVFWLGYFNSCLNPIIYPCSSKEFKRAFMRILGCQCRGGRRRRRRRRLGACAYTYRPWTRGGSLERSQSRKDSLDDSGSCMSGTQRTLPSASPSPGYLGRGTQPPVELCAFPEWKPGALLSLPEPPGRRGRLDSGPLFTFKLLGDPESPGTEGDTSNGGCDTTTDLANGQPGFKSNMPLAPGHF
T4 sequence (P23944 whole entry): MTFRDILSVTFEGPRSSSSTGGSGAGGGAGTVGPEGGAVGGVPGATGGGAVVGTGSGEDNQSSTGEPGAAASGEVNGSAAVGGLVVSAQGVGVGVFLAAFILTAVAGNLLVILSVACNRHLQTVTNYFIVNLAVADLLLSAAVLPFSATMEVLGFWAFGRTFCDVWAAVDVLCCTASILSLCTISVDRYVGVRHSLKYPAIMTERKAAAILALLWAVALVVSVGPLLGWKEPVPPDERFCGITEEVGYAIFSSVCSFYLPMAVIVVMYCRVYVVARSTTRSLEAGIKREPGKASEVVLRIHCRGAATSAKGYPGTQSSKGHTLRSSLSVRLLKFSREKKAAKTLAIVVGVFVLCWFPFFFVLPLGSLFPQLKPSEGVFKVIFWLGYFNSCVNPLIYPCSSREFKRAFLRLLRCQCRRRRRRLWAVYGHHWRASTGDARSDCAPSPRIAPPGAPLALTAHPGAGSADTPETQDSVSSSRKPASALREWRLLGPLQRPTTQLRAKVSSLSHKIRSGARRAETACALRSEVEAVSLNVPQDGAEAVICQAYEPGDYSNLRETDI
T4 sequence (P43140 whole entry): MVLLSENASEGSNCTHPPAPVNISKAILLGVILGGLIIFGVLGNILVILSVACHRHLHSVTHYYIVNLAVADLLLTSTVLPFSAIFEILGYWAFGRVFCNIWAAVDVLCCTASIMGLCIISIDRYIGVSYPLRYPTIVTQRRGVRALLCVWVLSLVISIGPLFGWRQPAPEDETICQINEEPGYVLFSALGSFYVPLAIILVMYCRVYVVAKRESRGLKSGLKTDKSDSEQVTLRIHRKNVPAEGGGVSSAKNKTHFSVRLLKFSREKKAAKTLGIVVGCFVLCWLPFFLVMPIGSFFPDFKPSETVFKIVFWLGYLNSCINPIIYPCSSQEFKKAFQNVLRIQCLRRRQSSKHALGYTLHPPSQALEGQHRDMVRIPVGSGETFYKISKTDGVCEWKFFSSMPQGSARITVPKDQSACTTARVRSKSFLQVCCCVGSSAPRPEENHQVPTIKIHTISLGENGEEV

[6] = biological target: T1, Adrenergic receptor alpha-1 (Rattus norvegicus); assay: post-synaptic antagonist activity towards alpha-1 adrenergic receptor was determined. Concentration giving a dose response to phenylephrine (idazoxan=1) was reported.; assay type: functional
Method in brief: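 Rat anococcygeus, postsynaptic α1 antagonism. At least five phenylephrine concentration–response curves were run alone, then at least four with the antagonist present.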

[7] = biological target: T2, Adrenergic receptor alpha-2 (Rattus norvegicus); assay: Alpha-2 adrenergic receptor antagonist activity compared to idazoxan; assay type: functional; method in brief: as §1
[8] = biological target: T4, Adrenergic receptor alpha-1; assay: Alpha-1 antagonist activity in a rat anococcygeus. Values ranges from 6.6-7.23; assay type: functional
[9] = biological target: T3, Adrenergic receptor alpha-2; assay: Alpha-2 adrenergic receptor antagonist activity in a rat vas deferens assay. Values ranges from 9.30-9.52; assay type: functional, tissue-based; method in brief: as §2
[10] = biological target: T4, Adrenergic receptor alpha-1; assay: Alpha-1 adrenergic receptor antagonist activity in a rat anococcygeus. Values ranges from 5.84-6.31; assay type: functional
[11] = biological target: T3, Adrenergic receptor alpha-2; assay: Alpha-2 adrenergic receptor antagonist activity in a rat vas deferens assay. Values ranges from […]; assay type: functional, tissue-based; method in brief: as §2
[12] = biological target: T4, Adrenergic receptor alpha-1; assay: Alpha-1 adrenergic receptor antagonist activity in a rat anococcygeus. Values ranges from 5.37-5.48; assay type: functional
[13] = biological target: T3, Adrenergic receptor alpha-2; assay: Alpha-2 adrenergic receptor antagonist activity in a rat vas deferens assay. Values ranges from 8.00-8.47; assay type: functional, tissue-based; method in brief: as §2
[14] = biological target: T4, Adrenergic receptor alpha-1; assay: Alpha-1 adrenergic receptor antagonist activity in a rat anococcygeus. Values ranges from 6.53-7.08; assay type: functional
[15] = biological target: T3, Adrenergic receptor alpha-2; assay: Alpha-2 adrenergic receptor activity in a rat vas deferens assay. Values ranges from 8.85-9.01; assay type: tissue-based; method in brief: as §2
[16] = biological target: T1, Adrenergic receptor alpha-1 (Rattus norvegicus); assay: post-synaptic antagonist activity towards adrenergic receptor was determined. Concentration giving a dose response to phenylephrine (idazoxan=1) was reported.; assay type: functional
Method in brief: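 The agonist was phenylephrine, tested on isolated rat anococcygeus under 0.5 g initial tension. At least five phenylephrine dose-response curves were run alone, then at least four in the presence of the analogue.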

[17] = biological target: T3, Adrenergic receptor alpha-2; assay: Alpha-2 adrenergic receptor antagonist activity in a rat vas deferens assay. Values ranges from 7.80-8.14; assay type: functional, tissue-based
[18] = biological target: T4, Adrenergic receptor alpha-1; assay: Alpha-1 adrenergic receptor antagonist activity in a rat anococcygeus. Values ranges from 5.19-5.44; assay type: functional

Compound `CCCCOC1(C2=NCCN2)COc2ccccc2O1` (configuration not stated) has a Relative potency [1] of 2.4, a Ratio [2] of 0.7 and a potency relative to idazoxan [3] of 1.6. For the same compound, the pA2 [4] was 8.37, the pA2 [5] was 6.7 and the Postsynaptic antagonist [6] was 2.2. It also gave a Relative potency [7] of 0.7.
With `COC1(C2=NCCN2)COc2ccccc2O1` (configuration not stated) the pA2 [8] was 6.91, the pA2 [9] was 9.41 and the Relative potency [1] was 4. It also gave a Ratio [2] of 2.8, a potency relative to idazoxan [3] of 11 and a Postsynaptic antagonist [6] of 4. It also gave a Relative potency [7] of 8.1.
With `CC(C)OC1(C2=NCCN2)COc2ccccc2O1` (configuration not stated) the Relative potency [1] was 0.5, the pA2 [10] was 6.01 and the Ratio [2] was 1.6. The pA2 [11] was 8.67, the potency relative to idazoxan [3] was 1 and the Postsynaptic antagonist [6] was 0.6. For the same compound, the Relative potency [7] was 1.5.
In the case of `C=C(C)C1(C2=NCCN2)COc2ccccc2O1.Cl` (configuration not stated), the pA2 [12] is reported as 5.42, the pA2 [13] is reported as 8.21 and the Relative potency [1] is reported as 0.1. It also gave a Ratio [2] of 5.7, a potency relative to idazoxan [3] of 0.4 and a Postsynaptic antagonist [6] of 0.07. It also gave a Relative potency [7] of 0.5.
In the case of `CCOC1(C2=NCCN2)COc2ccccc2O1.Cl` (configuration not stated), the Relative potency [1] is reported as 2.6, the Ratio [2] is reported as 0.8 and the pA2 [14] is reported as 6.74. It also gave a pA2 [15] of 8.92, a potency relative to idazoxan [3] of 5.9 and a Postsynaptic antagonist [6] of 7. It also gave a Relative potency [7] of 2.6.
`CC1(C2=NCCN2)COc2ccccc2O1.Cl` (configuration not stated) was tested, and the Postsynaptic antagonist [16] was 0.28, the Relative potency [1] was 0.1 and the Ratio [2] was 2.4. The pA2 [17] was 8.14, the pA2 [18] was 5.44 and the potency relative to idazoxan [3] was 0.67. The Relative potency [7] was 0.3.
